Source: ChEMBL document CHEMBL1255332, “Isobolographic analysis of pharmacodynamic interactions between antifungal agents and ciprofloxacin against Candida albicans and Aspergillus fumigatus” (Antimicrob Agents Chemother, 2008)
≈ marks a conversion by molar mass, not a printed value.

How the values were obtained:
Assay type in all cases: functional, organism-based
[1] = system: Candida albicans; assay: Antifungal activity against Candida albicans CA362 by spectrophotometry
How it was run: (§1)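 Clinical C. albicans blastoconidia came from 1- to 2-day Sabouraud cultures, with a final inoculum of 5 × 10^2 to 2.5 × 10^3 CFU/ml in RPMI 1640 buffered to pH 7 with 0.165 M MOPS. Incubation was 37°C for 24 h. A405 was corrected against a conidium-free plate and expressed as % of drug-free control, and an Emax model was fitted for EC50. Three replicates.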

[2] = system: Aspergillus fumigatus; assay: Antifungal activity against Aspergillus fumigatus AF2025 spectrophotometry
How it was run: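 Conidia from 5–7-day Sabouraud agar cultures were adjusted to 80–82% transmittance at 530 nm, giving a final 0.4 × 10^4 to 5 × 10^4 CFU/ml in RPMI 1640 buffered at pH 7 with 0.165 M MOPS. They were tested in a checkerboard alone or with ciprofloxacin for 24 h at 37°C. A405 was converted to % of drug-free growth after background subtraction, an Emax model was fitted, and each test was run in triplicate.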

[3] = system: Candida albicans; assay: Antifungal activity against Candida albicans CA5685 by spectrophotometry; how it was run: as §1
[4] = system: Aspergillus fumigatus; assay: Antifungal activity against Aspergillus fumigatus AF2350 by spectrophotometry
How it was run: (§2)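 Clinical A. fumigatus conidia were harvested from 5- to 7-day Sabouraud cultures, with a final inoculum of 0.4 × 10^4 to 5 × 10^4 CFU/ml in RPMI 1640 (0.165 M MOPS, pH 7). Incubation was 37°C for 24 h. Growth at 405 nm, background-subtracted, was expressed as % of drug-free control, and an Emax model was fitted to give EC50. Three replicates.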

[5] = system: Candida albicans; assay: Antifungal activity against Candida albicans CA8621 by spectrophotometry; how it was run: as §1
[6] = system: Aspergillus fumigatus; assay: Antifungal activity against Aspergillus fumigatus AF4215 spectrophotometry; how it was run: as §2

C[C@@H]1[C@H](O)[C@@H](C)/C=C/C=C/C=C/C=C/C=C/C=C/C=C/[C@H](O[C@@H]2O[C@H](C)[C@@H](O)[C@H](N)[C@@H]2O)C[C@@H]2O[C@](O)(C[C@@H](O)C[C@@H](O)[C@H](O)CC[C@@H](O)C[C@@H](O)CC(=O)O[C@H]1C)C[C@H](O)[C@H]2C(=O)O [AMPHOTERICIN B]
EC50 [1]: 0.25 µg/mL (≈ 0.271 µM) | MIC [1]: 0.125 µg/mL (≈ 0.135 µM) | EC50 [2]: 0.5 µg/mL (≈ 0.541 µM) | MIC [2]: 0.5 µg/mL (≈ 0.541 µM)

CC[C@H](C)C[C@H](C)CCCCCCCCC(=O)N[C@H]1C[C@@H](O)[C@@H](NCCN)NC(=O)[C@@H]2[C@@H](O)CCN2C(=O)[C@H]([C@H](O)CCN)NC(=O)[C@H]([C@H](O)[C@@H](O)c2ccc(O)cc2)NC(=O)[C@@H]2C[C@@H](O)CN2C(=O)[C@H]([C@@H](C)O)NC1=O [CASPOFUNGIN]
EC50 [3]: 0.59 µg/mL (≈ 0.54 µM) | MIC [3]: 1 µg/mL (≈ 0.915 µM) | EC50 [4]: 28.8 µg/mL (≈ 26.3 µM) | MIC [4]: 128 µg/mL (≈ 117 µM)

OC(Cn1cncn1)(Cn1cncn1)c1ccc(F)cc1F [FLUCONAZOLE]
EC50 [5]: 0.09 µg/mL (≈ 0.294 µM) | MIC [5]: 0.125 µg/mL (≈ 0.408 µM) | EC50 [6]: 0.18 µg/mL (≈ 0.588 µM) | MIC [6]: 0.5 µg/mL (≈ 1.63 µM)
